Laboratory results from ChEMBL document CHEMBL4725241, “Discovery of BMS-986235/LAR-1219: A Potent Formyl Peptide Receptor 2 (FPR2) Selective Agonist for the Prevention of Heart Failure” (J Med Chem, 2020).

What was measured:
[1] = Clearance in dog liver microsome at 0.1 umol/l and measured for 60 mins by LC-MS/MS analysis; type: ADME, Canis lupus familiaris; conditions: microsomes, 1 h, 0.1 µM, dose 0.1 µmol/L
How it was run: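 Liver microsomes (1 mg protein/mL final) with an NADPH regenerating system were preincubated 5 min at 37°C, then given 0.1 µmol/L compound. Samples were taken at 0-60 min, quenched in methanol/acetonitrile with internal standard, and analysed by LC-MS/MS. Runs were in triplicate. kel came from 5-30 min points. CLint = kel/protein concentration (mL/min/mg protein).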

[2] = Cmax in Crl:CD(SD) rat at 1 mg/kg, po by LC-MS/MS analysis; type: ADME, organism-based; set-up: route oral, dose 1 mg/kg; conditions: in vivo
How it was run: (§1)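 Male animals dosed orally with a suspension in 0.5% MC. Blood was taken into EDTA 2K capillaries and plasma was stored frozen. Plasma was mixed with methanol/acetonitrile (1:1) plus internal standard, centrifuged, and drug was measured by LC-MS/MS. AUC0-inf was obtained by the trapezoidal rule, extrapolated with kel from the terminal phase. t1/2 = ln2/kel.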

[3] = Volume of distribution at steady state in Crl:CD1(ICR) mouse at 0.5 mg/kg, iv by LC-MS/MS analysis; type: ADME, organism-based; conditions: in vivo, read-out: Vdss
How it was run: (§2)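 Male animals received intravenous solution in DMSO/PEG400/saline (5/47.5/47.5). EDTA plasma was extracted with methanol/acetonitrile (1:1) plus internal standard and quantified by LC-MS/MS. AUC0-inf was calculated by the trapezoidal rule with terminal-phase kel extrapolation.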

[4] = Oral bioavailability in cynomolgus monkey at 3 mg/kg by LC-MS/MS analysis; type: ADME, organism-based, Macaca fascicularis; conditions: in vivo
How it was run: (§3)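 Oral bioavailability = (AUC0-inf,po/dose po)/(AUC0-inf,iv/dose iv) × 100. Oral dosing used a 0.5% MC suspension. IV dosing used a DMSO/PEG400/saline (5/47.5/47.5) solution, with CD1(ICR) mice for the iv arm. Plasma drug levels were measured by LC-MS/MS after methanol/acetonitrile extraction with internal standard.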

[5] = AUC (0 to infinity) in Crl:CD(SD) rat at 1 mg/kg, po by LC-MS/MS analysis; type: ADME, organism-based; set-up: time infinity, route oral, dose 1 mg/kg; conditions: in vivo; how it was run: as §1
[6] = Total clearance in Beagle dog at 1 mg/kg, iv by LC-MS/MS analysis; type: ADME, organism-based, Canis lupus familiaris; conditions: in vivo; how it was run: as §2
[7] = Half life in cynomolgus monkey at 3 mg/kg, po by LC-MS/MS analysis; type: ADME, organism-based, Macaca fascicularis; conditions: in vivo; how it was run: as §1
[8] = Volume of distribution at steady state in Crl:CD(SD) rat at 1 mg/kg, iv by LC-MS/MS analysis; type: ADME, organism-based; conditions: in vivo, read-out: Vdss; how it was run: as §2
[9] = Cmax in Beagle dog at 1 mg/kg, po by LC-MS/MS analysis; type: ADME, organism-based, Canis lupus familiaris; set-up: route oral, dose 1 mg/kg; conditions: in vivo; how it was run: as §1
[10] = biological target: T1, fMet-Leu-Phe receptor (Homo sapiens, UniProt P21462); test: Agonist activity at human FPR1 expressed in HEK 293 cells co-expressing Galpha15 measured every 1.5 sec for 80 sec by Fluo-4 NW staining based scanning fluorometric method; type: cell-based, HEK293
T1 sequence (P21462 whole entry): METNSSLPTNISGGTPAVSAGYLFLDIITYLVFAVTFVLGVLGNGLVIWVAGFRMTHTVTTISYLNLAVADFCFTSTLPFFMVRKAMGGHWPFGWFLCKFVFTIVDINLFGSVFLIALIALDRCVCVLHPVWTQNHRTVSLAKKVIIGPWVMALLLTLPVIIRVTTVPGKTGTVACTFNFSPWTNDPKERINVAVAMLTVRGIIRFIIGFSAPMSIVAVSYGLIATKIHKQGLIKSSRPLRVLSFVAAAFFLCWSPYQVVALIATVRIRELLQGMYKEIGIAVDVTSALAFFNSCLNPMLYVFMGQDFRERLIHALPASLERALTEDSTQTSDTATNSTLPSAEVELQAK

[11] = biological target: T2, Formyl peptide receptor 2 (Mus musculus, UniProt O88536); test: Agonist activity at mouse FPR2 expressed in HEK 293 cells co-expressing Galpha15 measured every 1.5 sec for 80 sec by Fluo-4 NW staining based scanning fluorometric method; type: cell-based, HEK293
T2 sequence (O88536 whole entry): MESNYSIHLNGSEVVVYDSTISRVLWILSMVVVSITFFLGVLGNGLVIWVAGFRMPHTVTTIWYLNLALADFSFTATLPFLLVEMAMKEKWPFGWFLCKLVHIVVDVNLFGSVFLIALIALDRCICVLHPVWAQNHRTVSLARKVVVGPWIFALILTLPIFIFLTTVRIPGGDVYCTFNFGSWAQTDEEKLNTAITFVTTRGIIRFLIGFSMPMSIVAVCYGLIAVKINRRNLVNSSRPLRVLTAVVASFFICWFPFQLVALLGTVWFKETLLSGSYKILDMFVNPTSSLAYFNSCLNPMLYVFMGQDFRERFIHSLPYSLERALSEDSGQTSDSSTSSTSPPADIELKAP
How it was run: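 HEK293 cells were transiently co-transfected with FPR plus Gα15 (Lipofectamine 2000), then reseeded after 24 h on poly-D-lysine plates and grown one more day. Cells were loaded with Fluo-4 NW for 45 min at 37°C. Compound was added and fluorescence (ex 485/em 525 nm) read for 80 s at 1.5 s intervals. Response = maximal peak minus basal.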

[12] = Volume of distribution at steady state in Beagle dog at 1 mg/kg, iv by LC-MS/MS analysis; type: ADME, organism-based, Canis lupus familiaris; conditions: in vivo, read-out: Vdss; how it was run: as §2
[13] = Clearance in dog hepatocytes at 0.1 umol/l and measured for 6 hrs by LC-MS/MS analysis; type: ADME, cell-based, Canis lupus familiaris, Hepatocyte; conditions: dose 0.1 µmol/L, read-out: CLH
How it was run: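 Hepatocytes (1 × 10⁶ cells/mL) in modified Krebs–Henseleit buffer were preincubated 5 min at 37°C, then given 0.1 µmol/L compound. Samples were taken at 0, 1, 2, 4 and 6 h and analysed by LC-MS/MS, in duplicate. kel came from 0-2 h points. CLint was scaled by hepatocellularity and liver weight (mL/min/kg).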

[14] = In vivo […] in mouse assessed as reduction in LPS-induced neutrophil infiltration in BALF cells at 1 mg/kg, po relative to control; type: functional
How it was run: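 Mice were given LPS and dosed orally at 1 mg/kg. Neutrophils in BALF were counted, and percent inhibition was calculated.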

[15] = Oral bioavailability in BALB/cCrSlc mouse at 1 mg/kg by LC-MS/MS analysis; type: ADME, organism-based; conditions: in vivo; how it was run: as §3
[16] = AUC (0 to infinity) in cynomolgus monkey at 3 mg/kg, po by LC-MS/MS analysis; type: ADME, organism-based, Macaca fascicularis; set-up: time infinity, route oral, dose 3 mg/kg; conditions: in vivo; how it was run: as §1
[17] = Total clearance in Crl:CD1(ICR) mouse at 0.5 mg/kg, iv by LC-MS/MS analysis; type: ADME, organism-based; conditions: in vivo; how it was run: as §2
[18] = biological target: T1, fMet-Leu-Phe receptor; test: Agonist activity at human FPR1 expressed in CHO cells assessed as reduction cAMP accumulation incubated for 1 hr by TR-FRET assay; type: functional, cell-based
How it was run: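 CHO cells overexpressing the receptor were used, 2,000 hFPR2 or 4,000 hFPR1 cells/well. Cells were incubated 30 min at room temperature with compound (1.7 nM-100 µM, 1% DMSO), IBMX 200 µM and forskolin (5 µM for FPR2, 10 µM for FPR1) in DPBS/0.1% BSA. cAMP was read by HTRF after 1 h lysis against a standard curve. Data were fitted to a 4-parameter logistic, average of ≥2 occasions.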

[19] = Half life in Beagle dog at 1 mg/kg, po by LC-MS/MS analysis; type: ADME, organism-based, Canis lupus familiaris; conditions: in vivo; how it was run: as §1

- CLH [1]: 42 µL/min/mg
- Cmax [2]: 240 nM
- Vd [3]: 3.5 L/kg
- bioavailability [4]: 49%
- AUC(0-inf) [5]: 0.64 µM·h
- clearance [6]: 6.6 mL/min/kg
- half-life [7]: 5 h
- Vd [8]: 3 L/kg
- Cmax [9]: 820 nM
- EC50 [10]: 2800 nM
- EC50 [11]: 3.4 nM
- Vd [12]: 0.98 L/kg
- CLint scaled at 0.1 µM [13]: 50 mL/min/kg
- bioavailability [15]: 24%
- AUC(0-inf) [16]: 5.8 µM·h
- clearance [17]: 90 mL/min/kg
- EC50 [18]: 400 nM
- half-life [19]: 2.5 h
Compound: COc1cc(F)c([C@@H]2CNC(=O)[C@H]2NC(=O)Nc2ccccc2)c(F)c1 [BMS-986235]
- inhibition in vivo at 1 mg/kg [14]: 88%
